Experimental findings from ChEMBL document CHEMBL1123512, “Synthesis and biological activity of analogues of beta-chlornaltrexamine and beta-funaltrexamine at opioid receptors” (J Med Chem, 1986) are described below.

For assay [1], the target named is T1, Opioid receptors; mu/kappa/delta (Homo sapiens, UniProt P41145+P41143+P35372). In words: Percent inhibition against opioid receptor in electrically stimulated longitudinal muscle of guinea pig ileum at 100 nM. The format is tissue-based. Conditions: Cavia porcellus, target entry is the homologue from another species.
Assay [2] has as its target T1, Opioid receptors; mu/kappa/delta. Kind of assay: (§1) Compound was tested for agonist activity against opioid receptor in electrically stimulated longitudinal muscle of guinea pig ileum. Conditions: Cavia porcellus, target entry is the homologue from another species. Format: functional, tissue-based.
Assay [3] addresses T2, Opioid receptor (Mus musculus) (UniProt P42866+P32300+P33534). In words: Compound was tested for agonist activity against opioid receptor in mouse vas deferens. The format is functional, tissue-based.
Assay [4] concerns the target T2, Opioid receptor (Mus musculus). Kind of assay: Percent inhibition against opioid receptor in mouse vas deferens at 1 uM. Format: tissue-based.
In assay [5] the target is T1, Opioid receptors; mu/kappa/delta. Kind of assay: Irreversible antagonistic activity against opioid receptor in electrically stimulated longitudinal muscle of guinea pig ileum expressed as IC50 of EK by IC50 of control. The format is functional, tissue-based. The method, boiled down:
(§2)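 Guinea pig ileum longitudinal muscle was exposed to ligand at 200 nM for 30 min, then washed thoroughly (30 times), and challenged with morphine or ethylketazocine (EK). The value is the agonist IC50 in the treated preparation divided by the control IC50 in the same preparation.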

Assay [6] has the same target. Kind of assay: Irreversible antagonistic activity against opioid receptor in electrically stimulated longitudinal muscle of guinea pig ileum expressed as IC50 of morphine by IC50 of control. The format is functional, tissue-based. Summed up:
as §2

Assay [7] shares this target. Kind of assay: (§3) Compound was tested for irreversible antagonistic activity against opioid receptor in mouse vas deferens. Format: functional, tissue-based.
Assay [8] can be described thus: Reversible antagonistic activity against opioid receptor in electrically stimulated longitudinal muscle of guinea pig ileum expressed as IC50 of EK by IC50 of control. The format is functional. Summed up: (§4)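 In guinea pig ileum longitudinal muscle, morphine or ethylketazocine (EK) was tested in the presence of ligand at 10 nM, without washing. The value is the agonist IC50 in the treated preparation divided by the control IC50 in the same preparation.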

Assay [9] can be described thus: Reversible antagonistic activity against opioid receptor in electrically stimulated longitudinal muscle of guinea pig ileum expressed as IC50 of morphine by IC50 of control. Format: functional. Summed up: as §4
Assay [10] concerns the target T1, Opioid receptors; mu/kappa/delta. The description is as §3. The format is functional, tissue-based. This is another data set of the same source.
Assay [11] deals with T2, Opioid receptor (Mus musculus). In words: Compound was tested for irreversible antagonistic activity against opioid receptor in mouse vas deferens at 3 uM. The format is functional, tissue-based.
The target in assay [12] is T1, Opioid receptors; mu/kappa/delta. The description is as §1. The format is functional, tissue-based, Cavia porcellus. Conditions: target entry is the homologue from another species.
The target is the same in assay [13]. In words: Compound was tested for irreversible antagonistic activity against opioid receptor in mouse vas deferens expressed as IC50 of DADLE by IC50 of control. The format is functional, tissue-based.
Assay [14] has the same target. Kind of assay: Percent inhibition against opioid receptor in electrically stimulated longitudinal muscle of guinea pig ileum at 1 uM. The format is tissue-based. Conditions: Cavia porcellus, target entry is the homologue from another species.
The target of assay [15] is T2, Opioid receptor (Mus musculus). Kind of assay: Percent inhibition against opioid receptor in mouse vas deferens at 3 uM. Format: tissue-based.
Assay [16] concerns the target T1, Opioid receptors; mu/kappa/delta. In words: Compound was tested for irreversible antagonistic activity against opioid receptor in mouse vas deferens expressed as IC50 of morphine by IC50 of control. The format is functional, tissue-based.

T1 sequence (P35372 whole entry, looked up): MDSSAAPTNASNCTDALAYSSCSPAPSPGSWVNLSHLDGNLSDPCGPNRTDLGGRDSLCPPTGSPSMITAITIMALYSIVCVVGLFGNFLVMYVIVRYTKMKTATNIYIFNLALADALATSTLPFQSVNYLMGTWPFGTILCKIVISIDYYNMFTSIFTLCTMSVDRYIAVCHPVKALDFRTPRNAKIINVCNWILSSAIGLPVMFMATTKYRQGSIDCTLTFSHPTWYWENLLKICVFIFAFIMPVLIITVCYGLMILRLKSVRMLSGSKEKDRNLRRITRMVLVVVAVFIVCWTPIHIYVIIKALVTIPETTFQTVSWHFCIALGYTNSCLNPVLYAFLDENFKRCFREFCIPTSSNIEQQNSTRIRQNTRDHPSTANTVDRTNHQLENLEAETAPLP
T1 sequence (P41143 whole entry, looked up): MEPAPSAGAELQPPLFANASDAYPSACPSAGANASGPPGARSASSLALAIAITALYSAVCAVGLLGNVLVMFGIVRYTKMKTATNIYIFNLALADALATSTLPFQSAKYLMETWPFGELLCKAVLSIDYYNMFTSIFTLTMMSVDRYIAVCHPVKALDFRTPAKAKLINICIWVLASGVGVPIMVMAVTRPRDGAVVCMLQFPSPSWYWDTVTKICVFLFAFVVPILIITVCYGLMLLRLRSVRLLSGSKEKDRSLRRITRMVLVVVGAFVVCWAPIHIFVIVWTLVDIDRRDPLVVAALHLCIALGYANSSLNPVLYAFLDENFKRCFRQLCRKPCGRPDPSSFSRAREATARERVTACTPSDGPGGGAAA
T1 sequence (P41145 whole entry, looked up): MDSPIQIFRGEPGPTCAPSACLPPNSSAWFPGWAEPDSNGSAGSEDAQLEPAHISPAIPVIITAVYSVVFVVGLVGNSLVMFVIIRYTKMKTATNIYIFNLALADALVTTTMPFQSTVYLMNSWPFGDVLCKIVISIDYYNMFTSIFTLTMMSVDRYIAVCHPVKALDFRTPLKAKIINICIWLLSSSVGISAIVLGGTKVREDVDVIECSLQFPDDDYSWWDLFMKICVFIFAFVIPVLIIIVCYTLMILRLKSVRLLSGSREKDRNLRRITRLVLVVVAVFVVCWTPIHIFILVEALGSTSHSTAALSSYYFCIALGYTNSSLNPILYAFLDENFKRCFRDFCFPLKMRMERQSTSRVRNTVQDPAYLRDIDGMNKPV
T2 sequence (P32300 whole entry, looked up): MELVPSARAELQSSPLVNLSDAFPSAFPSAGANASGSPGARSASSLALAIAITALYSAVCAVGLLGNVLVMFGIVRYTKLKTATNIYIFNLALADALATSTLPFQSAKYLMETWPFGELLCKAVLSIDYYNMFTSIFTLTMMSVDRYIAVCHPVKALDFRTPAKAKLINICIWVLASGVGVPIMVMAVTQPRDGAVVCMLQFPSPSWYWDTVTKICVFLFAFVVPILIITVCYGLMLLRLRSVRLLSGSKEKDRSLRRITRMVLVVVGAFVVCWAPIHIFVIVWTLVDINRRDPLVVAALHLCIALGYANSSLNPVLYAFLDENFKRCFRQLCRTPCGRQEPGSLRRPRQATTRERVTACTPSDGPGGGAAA
T2 sequence (P33534 whole entry, looked up): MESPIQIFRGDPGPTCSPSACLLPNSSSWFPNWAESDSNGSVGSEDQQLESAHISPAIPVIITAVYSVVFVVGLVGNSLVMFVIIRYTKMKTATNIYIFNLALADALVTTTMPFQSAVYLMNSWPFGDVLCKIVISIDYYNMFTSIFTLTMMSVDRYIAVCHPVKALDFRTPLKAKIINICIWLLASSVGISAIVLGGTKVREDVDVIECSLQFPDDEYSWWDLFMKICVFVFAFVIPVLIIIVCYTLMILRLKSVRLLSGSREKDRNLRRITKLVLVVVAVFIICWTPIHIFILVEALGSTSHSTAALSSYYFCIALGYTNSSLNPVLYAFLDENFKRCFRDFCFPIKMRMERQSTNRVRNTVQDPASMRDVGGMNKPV
T2 sequence (P42866 whole entry, looked up): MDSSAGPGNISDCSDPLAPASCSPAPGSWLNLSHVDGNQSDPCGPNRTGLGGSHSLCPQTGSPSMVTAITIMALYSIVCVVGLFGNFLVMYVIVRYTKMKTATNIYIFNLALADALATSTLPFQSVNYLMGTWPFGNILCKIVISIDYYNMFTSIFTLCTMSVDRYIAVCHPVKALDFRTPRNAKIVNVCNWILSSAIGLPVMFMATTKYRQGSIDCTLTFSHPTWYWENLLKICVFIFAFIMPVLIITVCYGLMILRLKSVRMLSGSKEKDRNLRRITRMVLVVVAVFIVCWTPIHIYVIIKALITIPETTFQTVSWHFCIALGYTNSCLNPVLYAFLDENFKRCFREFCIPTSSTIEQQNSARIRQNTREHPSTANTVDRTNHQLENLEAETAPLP

A word on the inhibition: it is the percentage by which the read-out fell short of the control. One may read the IC20 as the concentration at which the effect reaches the 20% level. A word on the IC30: it is the concentration needed for an effect of 30%. Read a low IC30 as greater potency. On to `CCOC(=O)/C=C/C(=O)NCC(=O)NCC(=O)NCC(=O)N[C@@H]1CC[C@@]2(O)C3Cc4ccc(O)c5c4C2(CCN3CC2CC2)[C@H]1O5` (stereo partly specified), for which the inhibition in [1] amounted to 45%; in assay [4], 61%. This compound also came in with an IC20 in assay [2] of 0.01 µM. The IC30 in assay [3] came out at 0.02 µM. In addition, the Ratio in assay [5] was 0.8; in assay [6] it was 1.3; in assay [7], 1.2; in [8] it was 3.3; in [9], 12.3.
Consider `CCOC(=O)/C=C/C(=O)NCC(=O)NCC(=O)N[C@@H]1CC[C@@]2(O)C3Cc4ccc(O)c5c4C2(CCN3CC2CC2)[C@H]1O5` (stereo partly specified), for which the values for the inhibition in assay [1] and in assay [4] were 45% and 59%, respectively. In [2], this compound registered an IC20 of 0.01 µM. The IC30 in assay [3] stood at 0.01 µM. The Ratio in assay [5] came out at 1.3; in assay [6] it was 3.9; in assay [7], 4.3; in assay [10], 1.2; in assay [8] it was 4.8; in assay [9], 16.8.
Broadly, the IC50 is the concentration that gives 50% inhibition. A lower IC50 goes with greater potency. Take `O=C(CN(CCCl)CCCl)N[C@@H]1CC[C@@]2(O)C3Cc4ccc(O)c5c4C2(CCN3CC2CC2)[C@H]1O5` (stereo partly specified): the IC30 in assay [3] was 0.02 µM. Besides, the inhibition in [11] came out at 54%; in assay [4], 55%. In addition, in [12], the IC50 came out at 0.0038 µM. The Ratio was 12.3 in [5], 27.4 in [6] and 4 in assay [13].
For the compound `CCOC(=O)/C=C/C(=O)NCC(=O)N[C@@H]1CC[C@@]2(O)C3Cc4ccc(O)c5c4C2(CCN3CC2CC2)[C@H]1O5` (stereo partly specified), the inhibition is 42% in [14] and 56% in assay [15]. In addition, the IC30 was 0.01 µM in assay [2] and 0.007 µM in [3]. The Ratio was 2 in assay [5]; 0.6 in assay [6]; 0.8 in [13]; 1.8 in assay [16]; 2.5 in assay [8]; 2.5 in [9].
